# From PubChem
# Cneo AK release – Cryptococcus neoformans lysis via adenylate kinase release; 360,000 tested, 0.2% active; AID 651654; lysis activity, % at 15 µM; C. neoformans lysis, adenylate kinase release luminescence, 4 h; normalised: neutral wells 0, clomiphene wells 100;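 active means mean lysis activity across replicates of at least 80%, whatever share of replicates individually reach that level; inactive means mean lysis activity below 80%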
#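 Signal: Adenylate kinase release luminescence | Assay system: Log-phase Cryptococcus neoformans yeast cells | Input: Cells at 5 × 10^6 per mL | Buffer or medium: Fresh YPD growth medium | Compound: Single dose | Schedule: Static 4 h at 37 °C with compound, 1 h detection | Controls: Clomiphene | Read-out: Luminescence rise reflecting yeast cell lysis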
# MT1-MMP act inh – MT1-MMP (human) activation inhibition; P50281; HT1080 RFP-PRO-GFP cells, GFP/RFP ratio fluorescence, overnight; percent of plate control window, DMSO zero; GFP/RFP ratio change, % at 20 µM; 360,000 tested, 0.061% active; AID 651647;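 active means GFP/RFP ratio change of at least 30% with cell ATP level not reduced by more than half and red fluorescence within 50% of control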
#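 Assay system: HT1080 RFP-PRO-GFP cells | Dosing: 20 µM single dose, 1% DMSO | Incubation: Cells overnight before dosing, compound overnight, 37 °C, 5% CO2 | Evaluation: GFP/RFP fluorescence ratio | Control set: DMSO-only wells and HT1080 RFP-L50D-GFP cell wells as references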
# iPSC survival up – hiPSC single-cell survival enhancement; ATPlite luminescence; 100% = ROCK inhibitor wells, 0% = DMSO; survival enhancement, % at 20 µM; 360,000 tested, 0.044% active; AID 602274; in the data active means survival enhancement above about 18%;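 further: cells exposed to compounds for 16 hours before the ATP read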
# DAGLB inh – diacylglycerol lipase beta (human) inhibition; Q8NCG7; HEK293T DAGLB membrane lysate, EnzChek fluorogenic substrate; inhibition, % at 5.17 µM; 340,000 tested, 0.059% active; AID 504411; in the data active means inhibition above about 34%;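 further: 0% = enzyme with vehicle and 100% = wells lacking enzyme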
# Target sequence (Q8NCG7 whole entry, looked up): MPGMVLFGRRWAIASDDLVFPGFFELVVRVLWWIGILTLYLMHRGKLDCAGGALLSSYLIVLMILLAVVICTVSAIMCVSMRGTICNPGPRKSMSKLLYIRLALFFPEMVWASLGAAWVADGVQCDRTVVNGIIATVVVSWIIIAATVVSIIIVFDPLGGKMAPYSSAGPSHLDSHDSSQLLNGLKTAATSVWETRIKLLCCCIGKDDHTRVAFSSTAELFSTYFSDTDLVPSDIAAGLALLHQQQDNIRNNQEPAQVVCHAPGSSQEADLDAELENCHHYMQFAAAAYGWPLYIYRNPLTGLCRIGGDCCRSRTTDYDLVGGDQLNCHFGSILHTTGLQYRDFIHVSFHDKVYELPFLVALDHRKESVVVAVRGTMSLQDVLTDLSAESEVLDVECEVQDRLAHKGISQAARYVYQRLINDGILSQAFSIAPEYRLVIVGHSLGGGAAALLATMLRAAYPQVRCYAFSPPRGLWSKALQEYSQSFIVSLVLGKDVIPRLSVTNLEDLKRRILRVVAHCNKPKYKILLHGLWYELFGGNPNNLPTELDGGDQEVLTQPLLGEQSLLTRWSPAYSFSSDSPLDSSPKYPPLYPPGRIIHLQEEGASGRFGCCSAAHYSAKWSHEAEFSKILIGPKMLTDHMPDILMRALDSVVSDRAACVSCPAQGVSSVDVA
# SKN-1 block – inhibitors of C. elegans SKN-1; C. elegans VP596 Pgst-4::GFP/RFP ratio, acrylamide-induced, 24 h; inhibition, % at 21.8 µM; 360,000 tested, 0.49% active; AID 624304;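 active means interference check ratio from 0.5 to 1.5 plus GFP to RFP signal ratio inhibition reaching or exceeding a fixed threshold, cut at about 30% in these data, passing the limit was not always enough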
# rRNA inh HTS – inhibitors of bacterial rRNA selective over humanized ribosomes; E. coli WT GFP vs humanized-ribosome RFP mutants, fluorescence, 24 h; active compounds read low; DMSO median 0, no signal -100; GFP signal change (wild-type ribosome), % (test concentration not listed); 350,000 tested, 1.6% active; AID 720706;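 active means significant combined selectivity score with lowered wild-type GFP, culture density cut under 30%, mutant RFP and density less affected; inactive means any of these conditions unmet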
# Numbers without * were called inactive; . = not tested or not shown. Compounds with a hit are over-represented: about 1.8% of the library has one in this group of screens.
SMILES,Cneo AK release,MT1-MMP act inh,iPSC survival up,DAGLB inh,SKN-1 block,rRNA inh HTS
COc1cc(/C=N/NC(=S)NC2CC3CCC2C3)ccc1O (stereo not drawn),7,2,0,2,6,-26*
Nc1nc(Cl)cc(Nc2ccccc2Cl)n1,-2,2,0,0,2,5
C[C@@H]1CN([C@H](C)CO)C(=O)c2cc(NC(=O)CCN3CCOCC3)ccc2O[C@@H]1CN(C)S(C)(=O)=O,-5,.,.,.,.,2
CCOC(=O)Cc1csc(NC(=O)Nc2ccc(OC(F)(F)F)cc2)n1,-2,-9,-1,-4,-14,-21*
CC(=O)Nc1sc(C)c(C)c1C(=O)OCC(=O)Nc1cc(S(C)(=O)=O)ccc1Cl,0,1,0,-3,6,6
O=C(Cc1cccnc1)N1[C@@H](CO)[C@@H]2c3ccccc3NC[C@@H]21,0,.,.,.,.,0
CCCC(=O)Nc1ccc2c(c1)OC[C@@H](C)N(C(=O)c1ccccn1)C[C@@H](C)[C@@H](OC)CN(C)C2=O,1,.,.,.,.,1
O=c1c2cc(-c3ccccc3)sc2ncn1/N=C/c1ccco1,6,-2,8,-12,44*,.
COc1ccc(NC(=O)Nc2cccc3c2O[C@@H](CN(C)S(=O)(=O)c2ccc(Cl)cc2)[C@@H](C)CN([C@H](C)CO)C3=O)cc1,-5,.,.,.,.,.
Cc1sc(N/N=C/c2cccnc2)nc1-c1ccc(Cl)cc1,1,-2,0,0,35*,.
O=C(Nc1cc([N+](=O)[O-])ccc1N1CCCC1)c1ccccc1,2,.,1,1,3,-26*
O=C(Nc1cccc(Cl)c1)c1ccccc1,-3,-1,-3,-3,4,6
COc1ccccc1CCNC(=O)Nc1cccc([N+](=O)[O-])c1,.,5,0,-1,11,-20*
CCS(=O)(=O)c1ncc(Cl)c(C(=O)Nc2ccc(S(=O)(=O)N3CCCC(C)C3)cc2)n1 (stereo not drawn),0,-10,20*,4,12,-13
CCC(=O)N(C)C[C@@H]1Oc2cc(-c3ccccc3)ccc2S(=O)(=O)N([C@@H](C)CO)C[C@@H]1C,78,.,.,.,.,-8
COc1ccc(OCCn2c(N)nc3ccccc32)cc1,3,8,2,1,-12,-23
O=C(NC1CCN(C(=S)Nc2ccc(Cl)cc2)CC1)c1ccco1,-3,-1,1,0,47*,-1
Cc1cc(Cl)ccc1OC(C)C(=O)OCC(=O)c1ccc[nH]1 (stereo not drawn),0,-2,-3,-3,1,1
CN(C)CCCNC(=O)C[C@H]1CC[C@@H]2[C@H](COc3ccc(NC(=O)c4ccccc4F)cc3C(=O)N2C)O1,-4,.,.,.,.,6
CC(=O)c1cnc(SCc2ccc(Cl)cc2)nc1C,.,-3,-1,-2,1,-28*
O=C(c1ccco1)N1CCN(C/C=C/c2ccccc2)CC1,2,2,8,-1,35*,.
CCN1[C@@H]2Cn3c(ccc(C4=CCCCC4)c3=O)[C@H]1[C@@H](C(=O)NCC(F)(F)F)[C@@H]2CO,.,.,.,.,.,5
CCn1c(=O)cc(SCC(=O)NCc2ccco2)c2ccccc21,5,2,-2,1,17,.
Clc1ccccc1N1CCN(Cc2ccc(Br)o2)CC1,.,0,-1,-12,-6,-35*
COc1cc(SC)ccc1C(=O)Nc1ccc(Cl)cn1,-3,-2,-2,-13,35*,14
SMILES,Cneo AK release,MT1-MMP act inh,iPSC survival up,DAGLB inh,SKN-1 block,rRNA inh HTS
Cc1noc(C)c1NC(=O)N(C)C[C@@H]1Oc2ccc(NS(=O)(=O)c3c(C)noc3C)cc2CC(=O)N([C@@H](C)CO)C[C@H]1C,0,.,.,.,.,9
O=C(C[C@H]1CC[C@H]2[C@@H](COC[C@H](O)CN2Cc2cccc(C(F)(F)F)c2)O1)NCCc1ccccc1,-1,.,.,.,.,-23
CO[C@H](CN(C)Cc1cc(F)ccc1F)[C@H](C)CN(C(=O)Nc1ccc(F)cc1)[C@H](C)CO,8,.,.,.,.,-4
CCCC[C@@H]1CNCCN1CCc1cccc2ccccc12,5,-6,-1,-2,3,-20*
CC(=O)N(C)C[C@H]1Oc2cc(-c3ccncc3)ccc2S(=O)(=O)N([C@H](C)CO)C[C@H]1C,5,.,.,.,.,4
COc1ccc(OCc2cc(C(=O)N3CCSCC3)no2)c(Cl)c1,1,-3,0,-5,-6,-29*
COc1ccccc1NCC(O)COc1ccc(C(C)(C)C)cc1 (stereo not drawn),.,9,0,-4,7,-39*
Cc1ccc(C2CCN(C(=S)NC3CCCCC3)C2)cc1 (stereo not drawn),119*,-8,0,-2,9,-8
O=c1cc(/C=C/c2ccccc2)oc2ccccc12,-1,2,0,-3,43*,.
CC(=O)C[C@@H]1OC[C@H](Cc2ccccc2)N1S(=O)(=O)c1ccc(C)cc1,.,15,.,.,-10,-28*
CCN(CC)S(=O)(=O)c1cc(NC(=O)C(C)N(C)CC(=O)Nc2c(C)cccc2C)ccc1C (stereo not drawn),1,2,-2,0,1,.
CN(Cc1ccc(Cl)cc1)C(=O)c1ccc(S(=O)(=O)NCc2ccco2)cc1,6,-2,0,0,10,5
O=C(Nc1csc(Cl)c1)c1ccccc1,-2,-1,-1,.,42*,-4
COc1ccc2c3c([nH]c2c1)[C@@H](CO)N(C(=O)c1ccncc1)CC31CCN(C(=O)Nc2cccc(F)c2)CC1,.,.,.,.,.,-4
CCOC(=O)c1cnc2ccc(C(=O)OC)cc2c1NCCCN1CCOCC1,-3,5,0,-1,3,-21
COCC(=O)N1C[C@H](C)[C@@H](OC)CN(C)C(=O)c2cc(NC(=O)NC(C)C)ccc2OC[C@@H]1C,-4,.,.,.,.,1
O=C(C[C@@H]1CC[C@@H]2[C@H](COC[C@@H](O)CN2C(=O)c2cccnc2)O1)Nc1ccc(-c2ccccc2)cc1,-3,.,.,.,.,3
